Source: ChEMBL document CHEMBL1126736, “Synthesis and antiherpes virus activity of 1,5-anhydrohexitol nucleosides” (J Med Chem, 1993)
Converted amounts (≈) assume the structure as drawn.

Key:
[1] = tested on: Human alphaherpesvirus 3; assay: Inhibitory concentration against VZV strain OKA in human embryonic lung (HEL) cell culture; format: functional
[2] = tested on: L1210; assay: Inhibitory concentration required to reduce the growth of murine L1210 cells by 50%; format: functional, cell-based; settings: Mus musculus
In short: (§1)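 Cytostatic assay. The value is the concentration that reduces the growth (viability) of the cells by 50%.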

[3] = tested on: HEL; assay: Inhibitory concentration required to inhibit cell growth by 50% in human embryonic lung (HEL) cell culture; format: functional
In short: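 Uninfected HEL cells grown in 96-well trays. The value is the concentration that reduces cell growth by 50%. Single representative experiment.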

[4] = tested on: FM3A; assay: Inhibitory concentration required to reduce the growth of murine FM3A cells by 50%; format: functional, cell-based; settings: Mus musculus; in short: as §1
[5] = tested on: Human alphaherpesvirus 2; assay: Inhibitory concentration against HSV type 2 strain G in human embryonic skin muscle (ESM) fibroblast cell culture; format: functional
In short: (§2)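 Assay in human embryonic skin-muscle (ESM) cells grown in 96-well trays. The value is the concentration that reduces virus-induced cytopathicity by 50%. Single representative experiment.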

[6] = tested on: ESM; assay: Inhibitory concentration required for morphologic alteration in normal cell in human embryonic skin muscle (ESM) fibroblast cell culture; format: functional
In short: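 Uninfected ESM cells in 96-well trays, examined under the microscope. The value is the minimal concentration that causes a detectable change in normal cell morphology. Tested up to 400 μg/mL. Single representative experiment.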

[7] = tested on: Human alphaherpesvirus 3; assay: (§3) Inhibitory concentration against TK-VZV strain YS-R in human embryonic lung (HEL) cell culture; format: functional
In short: (§4)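 Plaque-reduction assay in human embryonic lung (HEL) cells grown in 96-well trays. The value is the concentration that reduces virus plaque formation by 50%. Single representative experiment.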

[8] = tested on: Cytomegalovirus; assay: Inhibitory concentration against CMV strain Davis in human embryonic lung (HEL) cell culture; format: functional; settings: Human betaherpesvirus 5; in short: as §4
[9] = tested on: Human alphaherpesvirus 1; assay: Inhibitory concentration against HSV type 1 strain Mc Intyre in human embryonic skin muscle (ESM) fibroblast cell culture; format: functional; in short: as §2
[10] = tested on: Human alphaherpesvirus 1; assay: Inhibitory concentration against TK-HSV type 1 strain B2006 in human embryonic skin muscle (ESM) fibroblast cell culture; format: functional; in short: as §2
[11] = tested on: Cytomegalovirus; assay: Inhibitory concentration against CMV strain AD169 in human embryonic lung (HEL) cell culture; format: functional; settings: Human betaherpesvirus 5; in short: as §4
[12] = tested on: Human alphaherpesvirus 2; assay: Inhibitory concentration against HSV type 2 strain Lyons in human embryonic skin muscle (ESM) fibroblast cell culture; format: functional; in short: as §2
[13] = tested on: Human alphaherpesvirus 1; assay: Inhibitory concentration against HSV type 1 strain F in human embryonic skin muscle (ESM) fibroblast cell culture; format: functional; in short: as §2
[14] = tested on: Vaccinia virus; assay: Inhibitory concentration against VV in human embryonic skin muscle (ESM) fibroblast cell culture; format: functional; settings: Orthopoxvirus vaccinia
[15] = tested on: Vesicular stomatitis virus; assay: Inhibitory concentration against VSV in human embryonic skin muscle (ESM) fibroblast cell culture; format: functional
[16] = tested on: MOLT-4; assay: Inhibitory concentration required to reduce the growth of human MOLT-4 cells by 50%; format: functional, cell-based; in short: as §1
[17] = tested on: Human immunodeficiency virus 1; assay: Inhibitory concentration required to achieve 50% protection of MT-4 cells against cytopathicity of […]; format: functional, organism-based; settings: Human immunodeficiency virus 1, MT4
In short: (§5)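 MT-4 cells infected with HIV-1 (strain III_B) or HIV-2 (strain ROD). The value is the concentration that protects the cells from virus cytopathicity by 50%.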

[18] = tested on: MT4; assay: Inhibitory concentration required to reduce the growth of human MT-4 cells by 50%; format: functional, cell-based; in short: as §1
[19] = tested on: Human alphaherpesvirus 1; assay: Inhibitory concentration against HSV type 1 strain KOS in human embryonic skin muscle (ESM) fibroblast cell culture; format: functional
[20] = tested on: Human immunodeficiency virus 2; assay: Inhibitory concentration required to achieve 50% protection of MT-4 cells against cytopathicity of […]; format: functional, organism-based; settings: Human immunodeficiency virus 2, MT4; in short: as §5
[21] = tested on: CCRF-CEM; assay: Inhibitory concentration required to reduce the growth of human CEM cells by 50%; format: functional, cell-based; in short: as §1
[22] = tested on: Human alphaherpesvirus 3; assay: Inhibitory concentration against VZV strain YS in human embryonic lung (HEL) cell culture; format: functional
[23] = tested on: Human alphaherpesvirus 2; assay: Inhibitory concentration against HSV type 2 strain 196 in human embryonic skin muscle (ESM) fibroblast cell culture; format: functional; in short: as §2
[24] = tested on: Human alphaherpesvirus 3; assay: Inhibitory concentration against TK-VZV strain 07-1 in human embryonic lung (HEL) cell culture; format: functional
[25] = tested on: Human alphaherpesvirus 3; assay: as §3; format: functional; remark: listed apart in the source

Row | Compound | MIC [1] [µg/mL] | IC50 [2] [µg/mL] | MIC [3] [µg/mL] | IC50 [4] [µg/mL] | MIC [5] [µg/mL] | MIC [6] [µg/mL] | MIC [8] [µg/mL] | MIC [9] [µg/mL] | MIC [10] [µg/mL] | MIC [11] [µg/mL] | MIC [12] [µg/mL] | MIC [13] [µg/mL] | MIC [14] [µg/mL] | MIC [15] [µg/mL] | IC50 [16] [µg/mL] | MIC [19] [µg/mL] | MIC [22] [µg/mL] | MIC [23] [µg/mL] | MIC [24] [µg/mL] | MIC [25] [µg/mL] | further results
1 | Nc1ncnc2c1ncn2[C@@H]1CO[C@H](CO)[C@@H](O)C1 | 4 (≈ 15.1 µM) | > 100 | > 50 | 97.5 (≈ 368 µM) | 7 (≈ 26.4 µM) | > 400 | > 10 | 20 (≈ 75.4 µM) | 150 (≈ 565 µM) | > 10 | 1 (≈ 3.77 µM) | 4 (≈ 15.1 µM) | 40 (≈ 151 µM) | > 200 | > 100 | 7 (≈ 26.4 µM) | 4 (≈ 15.1 µM) | 0.04 (≈ 0.151 µM) | 10 (≈ 37.7 µM) | – | MIC [7]: 3.2 µg/mL (≈ 12.1 µM); IC50 [17]: > 4 µg/mL; IC50 [18]: 12.5 µg/mL (≈ 47.1 µM); IC50 [20]: > 4 µg/mL; IC50 [21]: > 100 µg/mL
2 | Nc1ccn(C2COC(CO)C(O)C2)c(=O)n1 (stereo not drawn) | 0.04 (≈ 0.166 µM) | 29 (≈ 120 µM) | 2 (≈ 8.29 µM) | 28 (≈ 116 µM) | 0.04 (≈ 0.166 µM) | > 400 | 0.75 (≈ 3.11 µM) | 2 (≈ 8.29 µM) | 4 (≈ 16.6 µM) | 0.64 (≈ 2.65 µM) | 0.02 (≈ 0.0829 µM) | 1 (≈ 4.15 µM) | 2 (≈ 8.29 µM) | > 400 | 0.87 (≈ 3.61 µM) | 0.7 (≈ 2.9 µM) | 0.27 (≈ 1.12 µM) | 0.02 (≈ 0.0829 µM) | 0.75 (≈ 3.11 µM) | 0.64 (≈ 2.65 µM) | IC50 [17]: > 0.8 µg/mL; IC50 [18]: 1.1 µg/mL (≈ 4.56 µM); IC50 [20]: > 0.8 µg/mL; IC50 [21]: 1.4 µg/mL (≈ 5.8 µM)
3 | Cc1cn(C2COC(CO)C(O)C2)c(=O)[nH]c1=O (stereo not drawn) | > 100 | > 100 | > 50 | > 100 | 150 (≈ 585 µM) | > 400 | > 10 | 7 (≈ 27.3 µM) | > 400 | > 10 | 20 (≈ 78 µM) | 40 (≈ 156 µM) | > 400 | > 400 | > 100 | 40 (≈ 156 µM) | > 100 | 40 (≈ 156 µM) | > 100 | 100 (≈ 390 µM) | IC50 [17]: 36 µg/mL (≈ 140 µM); IC50 [18]: > 100 µg/mL; IC50 [20]: > 100 µg/mL; IC50 [21]: > 100 µg/mL
4 | Nc1nc(O)c2ncn([C@@H]3CO[C@H](CO)[C@@H](O)C3)c2n1 | 0.9 (≈ 3.2 µM) | 5.4 (≈ 19.2 µM) | 20 (≈ 71.1 µM) | 12.3 (≈ 43.7 µM) | 0.1 (≈ 0.356 µM) | > 400 | 1.2 (≈ 4.27 µM) | 0.7 (≈ 2.49 µM) | 20 (≈ 71.1 µM) | 1.5 (≈ 5.33 µM) | 0.01 (≈ 0.0356 µM) | 0.2 (≈ 0.711 µM) | 7 (≈ 24.9 µM) | > 2 | 14 (≈ 49.8 µM) | 0.2 (≈ 0.711 µM) | 0.1 (≈ 0.356 µM) | 0.02 (≈ 0.0711 µM) | 4 (≈ 14.2 µM) | 2.8 (≈ 9.95 µM) | IC50 [17]: > 4 µg/mL; IC50 [18]: 21 µg/mL (≈ 74.7 µM); IC50 [20]: > 4 µg/mL; IC50 [21]: 21 µg/mL (≈ 74.7 µM)
5 | O=c1[nH]c(=O)n(C2COC(CO)C(O)C2)cc1I (stereo not drawn) | > 100 | > 100 | > 50 | > 100 | 0.07 (≈ 0.19 µM) | > 400 | > 10 | 0.07 (≈ 0.19 µM) | > 200 | > 10 | 0.07 (≈ 0.19 µM) | 0.07 (≈ 0.19 µM) | > 200 | > 200 | > 100 | 0.07 (≈ 0.19 µM) | > 100 | 0.07 (≈ 0.19 µM) | > 100 | > 100 | IC50 [17]: > 100 µg/mL; IC50 [18]: > 100 µg/mL; IC50 [20]: > 100 µg/mL; IC50 [21]: > 100 µg/mL
6 | Nc1nc2c(ncn2COCCO)c(=O)[nH]1 [ACYCLOVIR] | – | – | > 200 | – | 0.02 (≈ 0.0888 µM) | – | – | 0.7 (≈ 3.11 µM) | 70 (≈ 311 µM) | – | 0.7 (≈ 3.11 µM) | 0.4 (≈ 1.78 µM) | > 400 | > 400 | – | 0.02 (≈ 0.0888 µM) | – | 2 (≈ 8.88 µM) | – | – | –
7 | O=c1[nH]c(=O)n([C@H]2C[C@H](O)[C@@H](CO)O2)cc1/C=C/Br [BRIVUDINE] | 0.0007 (≈ 0.0021 µM) | – | > 200 | – | 10 (≈ 30 µM) | > 400 | > 100 | 0.02 (≈ 0.06 µM) | > 400 | > 100 | 70 (≈ 210 µM) | 0.004 (≈ 0.012 µM) | 2 (≈ 6 µM) | > 200 | – | 0.004 (≈ 0.012 µM) | 0.0015 (≈ 0.0045 µM) | 300 (≈ 901 µM) | 8 (≈ 24 µM) | 30 (≈ 90.1 µM) | –
8 | Nc1nc2c(ncn2COC(CO)CO)c(=O)[nH]1 [GANCICLOVIR] | 0.02 (≈ 0.0784 µM) | – | 85 (≈ 333 µM) | – | 0.004 (≈ 0.0157 µM) | – | 6.2 (≈ 24.3 µM) | 0.001 (≈ 0.00392 µM) | 2 (≈ 7.84 µM) | 3 (≈ 11.8 µM) | 0.02 (≈ 0.0784 µM) | 0.007 (≈ 0.0274 µM) | 70 (≈ 274 µM) | > 400 | – | 0.004 (≈ 0.0157 µM) | 0.072 (≈ 0.282 µM) | 0.02 (≈ 0.0784 µM) | 0.1 (≈ 0.392 µM) | 0.9 (≈ 3.53 µM) | –
9 | O=c1[nH]c(=O)n([C@H]2C[C@H](O)[C@@H](CO)O2)cc1I [IDOXURIDINE] | 0.17 (≈ 0.48 µM) | – | > 50 | – | 0.2 (≈ 0.565 µM) | > 400 | – | 1 (≈ 2.82 µM) | 70 (≈ 198 µM) | – | 0.2 (≈ 0.565 µM) | 0.2 (≈ 0.565 µM) | 0.7 (≈ 1.98 µM) | > 400 | – | 0.2 (≈ 0.565 µM) | 0.4 (≈ 1.13 µM) | 0.2 (≈ 0.565 µM) | 4 (≈ 11.3 µM) | 4 (≈ 11.3 µM) | –
